Measured values published in ChEMBL document CHEMBL5303300, “EUbOPEN Chemogenomics Library - Multiplex” (2023).
Where “and” joins values, the source holds several entries; their conditions need not be identical. Equal entries are not always repeated.

Key:
HEK-293T = test: Multiplex assay against HEK293T; assay type: toxicity, cell-based; conditions: human, number of replicates 2
Method in brief: (§1)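 Live cells were stained at seeding with Hoechst33342, BioTracker Green Microtubule Cytoskeleton Dye, MitoTracker Red and Annexin V Alexa Fluor 680. Following compound addition, they were imaged on a CQ1 microscope at 37°C and 5% CO2 and gated by CellPathfinder machine learning into Hoechst high-intensity objects or normal cells, with normal cells split into healthy, pyknosed or fragmented nuclei and pyknosed cells into mitotic or apoptotic. Tubulin, mitochondrial-mass and membrane-permeability phenotypes are per cents of healthy-nucleus cells.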

Fibroblast = test: Multiplex assay against human fibroblast; assay type: toxicity, cell-based; conditions: number of replicates 2; method in brief: as §1
[1] = 12 h, 1 µM, compound concentration 1 uM
[2] = 12 h, 10 µM, compound concentration 10 uM
[3] = 24 h, 1 µM, compound concentration 1 uM
[4] = 24 h, 10 µM, compound concentration 10 uM
[5] = 48 h, 1 µM, compound concentration 1 uM
[6] = 48 h, 10 µM, compound concentration 10 uM

CN1CCN(C(=O)Cc2ccc(N/C(=C3\C(=O)Nc4cc(Cl)ccc43)c3ccccc3)cc2)CC1
Population Apoptotic (%) (HEK-293T; [1]): 28% and 39%
Population Fragmented Nuclei (%) (HEK-293T; [1]): 2% and 3%
Population Healthy Nuclei (%) (HEK-293T; [1]): 86% and 84%
Population Hoechst High Intensity Objects (%) (HEK-293T; [1]): 5%
Population Membrane Permeable-Phenotype (%) (HEK-293T; [1]): 2% and 4%
Population Mitochondria Different-Phenotype (%) (HEK-293T; [1]): 10% and 16%
Population Mitotic Cells (%) (HEK-293T; [1]): 71% and 60%
Population Normal (%) (HEK-293T; [1]): 94%
Population Pyknosed Nuclei (%) (HEK-293T; [1]): 11% and 12%
Population Tubulin-Different-Phenotype (%) (HEK-293T; [1]): 45% and 47%
Total Cell Count (HEK-293T; [1]): 870 and 527
Population Apoptotic (%) (HEK-293T; [2]): 40% and 34%
Population Fragmented Nuclei (%) (HEK-293T; [2]): 1%
Population Healthy Nuclei (%) (HEK-293T; [2]): 86% and 81%
Population Hoechst High Intensity Objects (%) (HEK-293T; [2]): 3% and 5%
Population Membrane Permeable-Phenotype (%) (HEK-293T; [2]): 4% and 6%
Population Mitochondria Different-Phenotype (%) (HEK-293T; [2]): 22% and 18%
Population Mitotic Cells (%) (HEK-293T; [2]): 60% and 65%
Population Normal (%) (HEK-293T; [2]): 96% and 94%
Population Pyknosed Nuclei (%) (HEK-293T; [2]): 11% and 16%
Population Tubulin-Different-Phenotype (%) (HEK-293T; [2]): 67% and 69%
Total Cell Count (HEK-293T; [2]): 702 and 579
Population Apoptotic (%) (HEK-293T; [3]): 29% and 31%
Population Fragmented Nuclei (%) (HEK-293T; [3]): 4%
Population Healthy Nuclei (%) (HEK-293T; [3]): 87%
Population Hoechst High Intensity Objects (%) (HEK-293T; [3]): 9% and 5%
Population Membrane Permeable-Phenotype (%) (HEK-293T; [3]): 3%
Population Mitochondria Different-Phenotype (%) (HEK-293T; [3]): 6% and 10%
Population Mitotic Cells (%) (HEK-293T; [3]): 70% and 68%
Population Normal (%) (HEK-293T; [3]): 90% and 94%
Population Pyknosed Nuclei (%) (HEK-293T; [3]): 7% and 8%
Population Tubulin-Different-Phenotype (%) (HEK-293T; [3]): 28% and 32%
Total Cell Count (HEK-293T; [3]): 1172 and 750
Population Apoptotic (%) (HEK-293T; [4]): 29% and 34%
Population Fragmented Nuclei (%) (HEK-293T; [4]): 3% and 4%
Population Healthy Nuclei (%) (HEK-293T; [4]): 88% and 86%
Population Hoechst High Intensity Objects (%) (HEK-293T; [4]): 4% and 5%
Population Membrane Permeable-Phenotype (%) (HEK-293T; [4]): 3% and 4%
Population Mitochondria Different-Phenotype (%) (HEK-293T; [4]): 12% and 9%
Population Mitotic Cells (%) (HEK-293T; [4]): 70% and 65%
Population Normal (%) (HEK-293T; [4]): 95% and 94%
Population Pyknosed Nuclei (%) (HEK-293T; [4]): 8% and 9%
Population Tubulin-Different-Phenotype (%) (HEK-293T; [4]): 48%
Total Cell Count (HEK-293T; [4]): 992 and 819
Population Apoptotic (%) (HEK-293T; [5]): 17%
Population Fragmented Nuclei (%) (HEK-293T; [5]): 13% and 7%
Population Healthy Nuclei (%) (HEK-293T; [5]): 83% and 87%
Population Hoechst High Intensity Objects (%) (HEK-293T; [5]): 9% and 8%
Population Membrane Permeable-Phenotype (%) (HEK-293T; [5]): 3%
Population Mitochondria Different-Phenotype (%) (HEK-293T; [5]): 0% and 1%
Population Mitotic Cells (%) (HEK-293T; [5]): 82%
Population Normal (%) (HEK-293T; [5]): 90% and 91%
Population Pyknosed Nuclei (%) (HEK-293T; [5]): 2% and 4%
Population Tubulin-Different-Phenotype (%) (HEK-293T; [5]): 12% and 15%
Total Cell Count (HEK-293T; [5]): 2950 and 1758
Population Apoptotic (%) (HEK-293T; [6]): 17% and 42%
Population Fragmented Nuclei (%) (HEK-293T; [6]): 10% and 8%
Population Healthy Nuclei (%) (HEK-293T; [6]): 85% and 87%
Population Hoechst High Intensity Objects (%) (HEK-293T; [6]): 8% and 9%
Population Membrane Permeable-Phenotype (%) (HEK-293T; [6]): 4%
Population Mitochondria Different-Phenotype (%) (HEK-293T; [6]): 3%
Population Mitotic Cells (%) (HEK-293T; [6]): 82% and 58%
Population Normal (%) (HEK-293T; [6]): 91% and 90%
Population Pyknosed Nuclei (%) (HEK-293T; [6]): 3% and 4%
Population Tubulin-Different-Phenotype (%) (HEK-293T; [6]): 31% and 34%
Total Cell Count (HEK-293T; [6]): 1910 and 1370
Population Apoptotic (%) (Fibroblast; [1]): 43% and 30%
Population Fragmented Nuclei (%) (Fibroblast; [1]): 9% and 8%
Population Healthy Nuclei (%) (Fibroblast; [1]): 69%
Population Hoechst High Intensity Objects (%) (Fibroblast; [1]): 0%
Population Membrane Permeable-Phenotype (%) (Fibroblast; [1]): 5% and 7%
Population Mitochondria Different-Phenotype (%) (Fibroblast; [1]): 0% and 1%
Population Mitotic Cells (%) (Fibroblast; [1]): 56% and 69%
Population Normal (%) (Fibroblast; [1]): 100%
Population Pyknosed Nuclei (%) (Fibroblast; [1]): 20% and 21%
Population Tubulin-Different-Phenotype (%) (Fibroblast; [1]): 8% and 15%
Total Cell Count (Fibroblast; [1]): 178 and 179
Population Apoptotic (%) (Fibroblast; [2]): 51% and 36%
Population Fragmented Nuclei (%) (Fibroblast; [2]): 12% and 11%
Population Healthy Nuclei (%) (Fibroblast; [2]): 74% and 67%
Population Hoechst High Intensity Objects (%) (Fibroblast; [2]): 0%
Population Membrane Permeable-Phenotype (%) (Fibroblast; [2]): 7% and 5%
Population Mitochondria Different-Phenotype (%) (Fibroblast; [2]): 2%
Population Mitotic Cells (%) (Fibroblast; [2]): 48% and 63%
Population Normal (%) (Fibroblast; [2]): 100%
Population Pyknosed Nuclei (%) (Fibroblast; [2]): 12% and 21%
Population Tubulin-Different-Phenotype (%) (Fibroblast; [2]): 34% and 26%
Total Cell Count (Fibroblast; [2]): 240 and 203
Population Apoptotic (%) (Fibroblast; [3]): 43% and 52%
Population Fragmented Nuclei (%) (Fibroblast; [3]): 7% and 12%
Population Healthy Nuclei (%) (Fibroblast; [3]): 72% and 68%
Population Hoechst High Intensity Objects (%) (Fibroblast; [3]): 0%
